Tests used:
Rattus norvegicus [1] = species on record: Rattus norvegicus; experiment: Antiallergic activity in Sprague-Dawley rat assessed as inhibition of egg albumin/ Hemophilus pertussis antibody-induced passive cutaneous anaphylaxis (PCA) reaction; type: functional; settings: read-out: ID50 (the source's name)
Procedure, shortened: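 Rats immunized ip with 0.5 mg egg albumin plus 0.5 cm3 heat-killed H. pertussis vaccine; serum collected at 18-20 days. Five 0.1-ml serum dilutions given intradermally on shaved back of 200-g rats. At 72 h, iv challenge with 4 mg EA plus 0.5% Evans blue; compound in THAM solution iv at challenge. Inhibition of spot count versus untreated; ID50 from 3-4 doses, six rats each.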

Rattus norvegicus [2] = species on record: Rattus norvegicus; experiment: Ratio of disodium cromoglycate ID50 to compound ID50 for antiallergic activity in Sprague-Dawley rat by passive cutaneous anaphylaxis (PCA) reaction; type: functional

## O=C(O)C(=O)Nc1cc2c(=O)cc(C(=O)O)[nH]c2c2ccccc12
Rattus norvegicus [1]
  ED50: 0.5 mg/kg

## Cc1cc(NC(=O)C(=O)O)cc2c(=O)cc(C(=O)O)[nH]c12
Rattus norvegicus [2]
  Ratio: 25
Rattus norvegicus [1]
  ED50: 0.1 mg/kg

## O=C(O)C(=O)Nc1ccc2[nH]c(C(=O)O)cc(=O)c2c1
Rattus norvegicus [1]
  ED50: 7 mg/kg

## COc1ccc(NC(=O)C(=O)O)c2c(=O)cc(C(=O)O)[nH]c12
Rattus norvegicus [1]
  ED50: 0.7 mg/kg

## Cc1c(NC(=O)C(=O)O)ccc2c(=O)cc(C(=O)O)[nH]c12
Rattus norvegicus [2]
  Ratio: 25
Rattus norvegicus [1]
  ED50: 0.1 mg/kg

## O=C(O)C(=O)Nc1cccc2c1ccc1c(=O)cc(C(=O)O)[nH]c12
Rattus norvegicus [2]
  Ratio: 25
Rattus norvegicus [1]
  ED50: 0.1 mg/kg

## Cc1ccc(NC(=O)C(=O)O)c2c(=O)cc(C(=O)O)[nH]c12
Rattus norvegicus [1]
  ED50: 0.4 mg/kg

## O=C(O)C(=O)Nc1ccc(Cl)c2[nH]c(C(=O)O)cc(=O)c12
Rattus norvegicus [1]
  ED50: 0.3 mg/kg

## O=C([O-])c1cc(=O)c2c(OCC(O)COc3cccc4oc(C(=O)[O-])cc(=O)c34)cccc2o1.[Na+].[Na+] [CROMOLYN SODIUM]
Rattus norvegicus [1]
  ED50: 2.5 mg/kg
